Assay results reported in ChEMBL document CHEMBL4014313, “Probing Molecular Interactions between Human Carbonic Anhydrases (hCAs) and a Novel Class of Benzenesulfonamides” (J Med Chem, 2017).

molecular target: Carbonic anhydrase 9 (Homo sapiens, UniProt Q16790); assay: Inhibition of human carbonic anhydrase 9 incubated for 15 mins prior to testing by stopped flow CO2 hydration assay
Procedure, shortened: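 Recombinant hCA isoform; stopped-flow CO2 hydration monitored by phenol red (0.2 mM) absorbance at 557 nm, 10−20 mM Hepes pH 7.5 or Tris pH 8.3, 20 mM Na2SO4 or NaClO4 for ionic strength; initial rates over 10−100 s, CO2 1.7 to 17 mM; inhibitor dilutions in water down to 0.01 nM, preincubated with enzyme 15 min at room temperature; uncatalyzed rate subtracted; Ki by nonlinear least squares, mean of at least three determinations.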

`NS(=O)(=O)c1ccc(C(=O)N2CCc3cc(O)c(O)cc3[C@H]2c2ccccc2)cc1` and `NS(=O)(=O)c1ccc(C(=O)N2CCc3cc(O)c(O)cc3[C@@H]2c2ccccc2)cc1` are within 1.5-fold of each other in Ki: 32.7 nM for the first, 39.2 nM for the second.

Going from `COc1cc2c(cc1OC)C(c1ccc(Br)cc1)N(C(=O)c1ccc(S(N)(=O)=O)cc1)CC2` (racemic) to `COc1cc2c(cc1OC)C(c1ccc(F)cc1)N(C(=O)c1ccc(S(N)(=O)=O)cc1)CC2` (racemic), the Ki falls from 90.9 nM to 9.1 nM (10-fold). The second binds more tightly here.

Going from `COc1cc2c(cc1OC)C(c1ccccc1)N(C(=O)c1ccc(S(N)(=O)=O)cc1)CC2` (racemic) to `COc1cc2c(cc1OC)C(c1ccc(Cl)cc1)N(C(=O)c1ccc(S(N)(=O)=O)cc1)CC2` (racemic), the Ki rises from 4.9 nM to 91.4 nM (19-fold).

`COc1ccc2c(c1)CCN(C(=O)c1ccc(S(N)(=O)=O)cc1)C2c1ccccc1` (racemic) and `CCCOc1ccc2c(c1)CCN(C(=O)c1ccc(S(N)(=O)=O)cc1)C2c1ccccc1` (racemic) are within 1.5-fold of each other in Ki: 39.2 nM for the first, 44.5 nM for the second.

`NS(=O)(=O)c1ccc(C(=O)N2CCc3cc(O)c(O)cc3C2c2ccc(F)cc2)cc1` (racemic) and `NS(=O)(=O)c1ccc(C(=O)N2CCc3cc(O)c(O)cc3C2c2ccc(Cl)cc2)cc1` (racemic) are within 1.5-fold of each other in Ki: 8.2 nM for the first, 9 nM for the second.

Compared with `NS(=O)(=O)c1ccc(C(=O)N2CCc3cc(O)ccc3C2c2ccccc2)cc1` (racemic), `COc1ccc2c(c1)CCN(C(=O)c1ccc(S(N)(=O)=O)cc1)C2c1ccccc1` (single isomer, unassigned; enantiomer 1) is 2-fold lower in Ki: 50.6 nM for the first, 25.3 nM for the second. The second binds more tightly here.

Going from `NS(=O)(=O)c1ccc(C(=O)N2CCc3cc(O)c(O)cc3C2c2ccc(Br)cc2)cc1` (racemic) to `NS(=O)(=O)c1ccc(C(=O)N2CCc3cc(O)c(O)cc3C2c2ccccc2)cc1` (racemic), the Ki falls from 81.5 nM to 36.9 nM (2.2-fold). The second binds more tightly here.

`NS(=O)(=O)c1ccc(C(=O)N2CCc3cc(O)ccc3C2c2ccccc2)cc1` (single isomer, unassigned; Enantiomer-1) and `COc1ccc2c(c1)CCN(C(=O)c1ccc(S(N)(=O)=O)cc1)C2c1ccccc1` (single isomer, unassigned; enantiomer 2) are within 1.5-fold of each other in Ki: 73.2 nM for the first, 58.7 nM for the second.

Compared with `COc1cc2c(cc1OC)C(c1ccccc1)N(C(=O)c1ccc(S(N)(=O)=O)cc1)CC2` (single isomer, unassigned; enantiomer 1), `NS(=O)(=O)c1ccc(C(=O)N2CCc3cc(O)ccc3C2c2ccccc2)cc1` (single isomer, unassigned; enantiomer 2) is 8-fold higher in Ki: 5 nM for the first, 39.8 nM for the second. The first binds more tightly here.

Compound `COc1cc2c(cc1OC)C(c1ccccc1)N(C(=O)c1ccc(S(N)(=O)=O)cc1)CC2` (single isomer, unassigned; enantiomer 2) has a Ki of 4.8 nM.

molecular target: Carbonic anhydrase 12 (Homo sapiens, UniProt O43570); assay: Inhibition of human carbonic anhydrase 12 incubated for 15 mins prior to testing by stopped flow CO2 hydration assay
Sequence (O43570 whole entry): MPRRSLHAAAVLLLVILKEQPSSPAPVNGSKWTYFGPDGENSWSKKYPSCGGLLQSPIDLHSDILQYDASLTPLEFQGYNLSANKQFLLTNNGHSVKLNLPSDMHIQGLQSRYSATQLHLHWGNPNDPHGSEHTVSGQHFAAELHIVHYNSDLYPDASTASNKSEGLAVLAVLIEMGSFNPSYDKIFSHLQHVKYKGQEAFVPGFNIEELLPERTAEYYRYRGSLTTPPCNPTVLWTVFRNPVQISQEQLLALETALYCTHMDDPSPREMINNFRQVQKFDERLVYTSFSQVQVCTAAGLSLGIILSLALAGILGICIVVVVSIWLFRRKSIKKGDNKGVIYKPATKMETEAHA

With `NS(=O)(=O)c1ccc(C(=O)N2CCc3cc(O)c(O)cc3C2c2ccc(Cl)cc2)cc1` (racemic) the Ki was 7.6 nM.
